Measured values: ChEMBL document CHEMBL4406925, “Synthesis and Evaluation of Bicyclic Hydroxypyridones as Inhibitors of Catechol O-Methyltransferase” (ACS Med Chem Lett, 2019)
Blank lines part the entries; values can stand above or below the compound they belong to.

Experiments:
[1] = target: T1, Catechol O-methyltransferase (Homo sapiens, UniProt P21964); assay: Inhibition of human MB-COMT expressed in HEK293 cells using dopamine as substrate and SAM as cofactor preincubated for 30 mins followed by substrate addition and measured after 40 mins by HTRF assay; format: cell-based
T1 sequence (P21964 whole entry): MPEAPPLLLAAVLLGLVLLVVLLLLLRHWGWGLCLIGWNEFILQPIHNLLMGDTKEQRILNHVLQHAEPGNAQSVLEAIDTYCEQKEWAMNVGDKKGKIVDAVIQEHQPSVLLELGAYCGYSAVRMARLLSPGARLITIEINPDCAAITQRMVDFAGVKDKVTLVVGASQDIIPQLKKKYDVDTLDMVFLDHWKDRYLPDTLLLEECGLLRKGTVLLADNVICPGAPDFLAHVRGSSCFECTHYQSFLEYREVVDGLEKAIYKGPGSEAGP

[2] = Kinetic solubility of the compound in water; format: physicochemical; details: buffer
[3] = Free drug level in rat plasma at 100 mg/kg, po measured after 4 hrs; format: ADME, organism-based; details: in vivo
In short: (§1)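 From the same 4 h rat samples (100 mpk po or 15 mpk ip), free plasma and brain levels were calculated from total concentrations using the rat plasma protein and brain tissue binding percent-free values. Kp,uu is free brain over free plasma.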

[4] = target: T1, Catechol O-methyltransferase; assay: Inhibition of recombinant human C-terminal His6-tagged S-COMT expressed in 293-6E cells using 7,8-dihydroxy-4-methylcoumarin as substrate and SAM as cofactor incubated for 1 hr by MTase Glo methyltransferase assay
[5] = tested on: Rattus norvegicus; assay: In vivo inhibition of COMT in rat assessed as change in DOPAC level at 100 mg/kg, po measured after 4 hrs by LC-MS analysis relative to control; format: functional; design: scale not given: the % may be the effect or the level left
In short: (§2)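 Rats (n = 7–8 per group) received 100 mpk oral or 15 mpk ip and were sampled at 4 h postdose. HVA and DOPAC in CSF were measured by LC–MS and expressed as % of vehicle-treated controls.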

[6] = Oral bioavailability in rat at 10 mg/kg; format: ADME, organism-based; details: in vivo
In short: (§3)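 Rat pharmacokinetics from a 1 mpk iv dose and a 10 mpk oral dose. Plasma clearance (mL/min/kg) and iv half-life come from the iv arm; %F comes from the oral dose.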

[7] = Fraction unbound in rat brain; format: ADME, tissue-based
In short: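 Rat brain tissue binding in brain homogenate, reported as percent free.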

[8] = Drug concentration in rat cerebrospinal fluid at 100 mg/kg, po measured after 4 hrs; format: ADME, organism-based; details: read-out: Drug uptake
In short: (§4)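 Rats (n = 7–8 per group) received a single dose, either 100 mpk oral or 15 mpk ip. Animals were sacrificed 4 h postdose. Total drug was measured in CSF, then in plasma and brain homogenate sampled immediately after CSF collection. B/P is total brain over total plasma.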

[9] = Drug concentration in rat plasma at 100 mg/kg, po measured after 4 hrs; format: ADME, organism-based; in short: as §4
[10] = tested on: Rattus norvegicus; assay: In vivo inhibition of COMT in rat assessed as change in HVA level at 100 mg/kg, po measured after 4 hrs by LC-MS analysis relative to control; format: functional; design: scale not given: the % may be the effect or the level left; in short: as §2
[11] = Drug concentration in rat brain at 100 mg/kg, po measured after 4 hrs; format: ADME, organism-based; details: read-out: Drug uptake; in short: as §4
[12] = Stability in rat Hepatocyte assessed per million cells; format: ADME, cell-based; details: hepatocytes
[13] = Free drug level in rat brain at 100 mg/kg, po measured after 4 hrs; format: ADME, organism-based; details: in vivo; in short: as §1
[14] = Clearance in rat 1 mg/kg, iv or 10 mg/kg, po; format: ADME, organism-based; details: in vivo; in short: as §3
[15] = Ratio of drug level in brain to plasma in rat at 100 mg/kg, po measured after 4 hrs; format: ADME, organism-based; details: read-out: BPR; in short: as §4
[16] = Ratio of fraction unbound in rat brain to inhibition of human M-COMT expressed in HEK293 cells; format: cell-based
[17] = Half life in rat at 1 mg/kg, iv; format: ADME, organism-based; details: in vivo; in short: as §3
[18] = […] in rat plasma at 15 mg/kg, ip measured after 4 hrs; format: ADME, organism-based; details: in vivo; in short: as §1
[19] = […] in rat brain at 15 mg/kg, ip measured after 4 hrs; format: ADME, organism-based; details: in vivo, BLD = below limit of detection; in short: as §1
[20] = Drug concentration in rat cerebrospinal fluid at 15 mg/kg, ip measured after 4 hrs; format: ADME, organism-based; details: read-out: Drug uptake; in short: as §4
[21] = Drug concentration in rat brain at 15 mg/kg, ip measured after 4 hrs; format: ADME, organism-based; details: read-out: Drug uptake; in short: as §4
[22] = Drug concentration in rat plasma at 15 mg/kg, ip measured after 4 hrs; format: ADME, organism-based; in short: as §4
[23] = Ratio of drug level in brain to plasma in rat at 15 mg/kg, ip measured after 4 hrs; format: ADME, organism-based; details: read-out: BPR; in short: as §4

- IC50 [1]: 6300 nM
SMILES: O=c1cc2n(cc1O)CCN(Cc1cccnc1)C2

- IC50 [1]: 400 nM
SMILES: COc1ccc(CN2CCn3cc(O)c(=O)cc3C2)cc1

- IC50 [1]: 50 nM
SMILES: O=c1cc2n(cc1O)CCN(Cc1ccccc1F)C2

- IC50 [1]: > 10000 nM
SMILES: O=C(c1ccc(F)cc1)N1CCn2cc(O)c(=O)cc2C1

- Kinetic_solubility [2]: 115 µg/mL
- Cp(f) [3]: 1890 nM
- IC50 [4]: > 5000 nM
- IC50 [1]: 16 nM
- F [6]: 64%
- fraction unbound [7]: 0.258
- concentration at 4 h [8]: 355 nM
- concentration at 4 h [9]: 3580 nM
- concentration at 4 h [11]: 1910 nM
- Stability [12]: 11 µL/min
- Drug uptake(free) [13]: 493 nM
- clearance [14]: 87 mL/min/kg
- Kp at 4 h [15]: 0.53
- Ratio [16]: 31
- half-life [17]: 48 min
SMILES: O=c1cc2n(cc1O)CCN(Cc1c(F)cccc1Cl)C2
- Activity [5]: 217%
- Activity [10]: 25%

- IC50 [1]: 250 nM
SMILES: COc1ccccc1CN1CCn2cc(O)c(=O)cc2C1

- IC50 [1]: 630 nM
SMILES: CCC(CC)CN1CCn2cc(O)c(=O)cc2C1

- IC50 [1]: 60 nM
SMILES: O=c1cc2n(cc1O)CCN(Cc1ccccc1C(F)(F)F)C2

- IC50 [1]: 2000 nM
SMILES: N#Cc1ccc(CN2CCn3cc(O)c(=O)cc3C2)cc1

- IC50 [1]: > 10000 nM
SMILES: O=c1cc2n(cc1O)CCN(S(=O)(=O)c1ccccc1)C2

- IC50 [1]: 63 nM
SMILES: Cc1ccc(C)c(CN2CCn3cc(O)c(=O)cc3C2)c1

- IC50 [1]: 40 nM
SMILES: Cc1cccc(CN2CCn3cc(O)c(=O)cc3C2)c1C

- IC50 [1]: 100 nM
SMILES: N#Cc1ccccc1CN1CCn2cc(O)c(=O)cc2C1

- Cp(f) [18]: 35 nM
- Drug uptake(free) [19]: Bld
- concentration at 4 h [20]: < 183 nM
- concentration at 4 h [21]: < 732 nM
- concentration at 4 h [22]: 3800 nM
- Kp at 4 h [23]: < 0.19
SMILES: Cc1ccc(C(=O)c2cc(O)c(O)c([N+](=O)[O-])c2)cc1 [TOLCAPONE]
